Shown are actives, neighbours in structure and some others; about 3.4% of the full set was active somewhere.
M1 antag – antagonists of human M1 muscarinic receptor | P11229 | AID 588852 | CHO-K1 hM1, Fluo-8 calcium fluorescence, ACh EC80 antagonist | hit rate 1.3% among 360,000 | inhibition, % at 3 µM;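 active means percent inhibition above its own plate's cutoff, namely the mean of that plate's compound wells plus 3 SD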;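 further: peak over basal fluorescence ratio during 140 s after agonist addition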
Target sequence (P11229 whole entry, looked up): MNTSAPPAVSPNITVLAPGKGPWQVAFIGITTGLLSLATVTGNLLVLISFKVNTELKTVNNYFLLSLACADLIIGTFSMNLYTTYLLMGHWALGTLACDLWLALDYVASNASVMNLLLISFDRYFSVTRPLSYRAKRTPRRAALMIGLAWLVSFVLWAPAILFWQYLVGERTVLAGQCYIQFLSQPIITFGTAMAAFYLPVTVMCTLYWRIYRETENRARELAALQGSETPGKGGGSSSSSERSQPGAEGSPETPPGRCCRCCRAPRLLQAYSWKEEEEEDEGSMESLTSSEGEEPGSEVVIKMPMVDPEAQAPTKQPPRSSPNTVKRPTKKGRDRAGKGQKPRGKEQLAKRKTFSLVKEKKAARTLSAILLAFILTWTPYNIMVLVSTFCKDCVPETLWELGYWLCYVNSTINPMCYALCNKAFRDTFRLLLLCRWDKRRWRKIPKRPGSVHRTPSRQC
TAAR1 ag – agonists of human TAAR1; Q96RJ0; CHO RD-HGA16 TAAR1, Fluo-8 calcium fluorescence; vehicle wells 0%, saturating PEA agonist 100%; activation, % at 3 µM; AID 624467; hit rate 0.99% among 360,000;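 active means activation above the mean activation of all test compounds in the run plus 3 SD, cut at about 38% in these data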
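Repeats: no replicates (n 1) | Material: CHO-derived RD-HGA16 cells with stable Gα16 and human TAAR1 | Technique: Kinetic Fluo-8 calcium fluorescence | Schedule: 17-24 h seeding, 75 min 37 °C dye, 30 min RT | Evaluation: % activation from peak over basal fluorescence ratio, DMSO-to-PEA scaled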
CHRM1 agonist – agonists of human M1 muscarinic receptor; P11229; CHO-K1 hM1, Fluo-8 calcium fluorescence, agonist mode; 0% DMSO, 100% acetylcholine EC100; activation, % at 3 µM; hit rate 0.33% among 360,000;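 active means activation above the run's mean compound activation plus 3 SD, cut at about 16% in these data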;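 further: peak over basal fluorescence ratio within a 140 s kinetic read after compound addition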
TAAR1 antag – human TAAR1 antagonism | CHO RD-HGA16 TAAR1, Fluo-8 calcium fluorescence, antagonist | inhibition, % at 3 µM | hit rate 1.5% among 360,000 | AID 624466;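 active means inhibition above a per-plate cutoff, the mean inhibition of test compounds on that plate plus 3 SD, cut at about 49% in these data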
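Assay system: CHO-derived RD-HGA16 cells stably expressing human TAAR1 plus Gα16. Timing: 140 s kinetic read after compound, 140 s after agonist. Technique: kinetic Fluo-8 calcium fluorescence measurement. Measure: % inhibition of agonist calcium response.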
M1 PAM – human CHRM1 positive allosteric modulation; activation, % at 3 µM; hit rate 0.088% among 360,000; CHO-K1 hM1, Fluo-8 calcium fluorescence, ACh EC20; 0% = ACh EC20, 100% = maximal ACh; P11229; in the data active means activation above about 19%, passing the limit was not always enough
TAAR1 ag confirm – human TAAR1 agonism, confirmed | activation, % at 3 µM | shares compounds with TAAR1 ag | hit rate 82% among 2,400 | CHO RD-HGA16 TAAR1, Fluo-8 calcium fluorescence; scaled: DMSO 0%, maximal phenethylamine 100% | AID 651783;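 active means activation above a cutoff set at the run's mean compound activation plus 3 SD, cut at about 39% in these data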
Ga16 ag counter – nonselective agonist in parental cells, TAAR1 agonist counter-screen. shares compounds with TAAR1 ag. CHO-Ga16 parental, Fluo-8 calcium fluorescence; normalized to maximal ATP response, DMSO zero. activation, % at 3 µM. hit rate 50% among 2,400. AID 651787;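 active means activation above the run cutoff, the mean activation over all tested wells plus 3 SD, cut at about 12% in these data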
TAAR1 desens – human TAAR1 agonist that also desensitizes the receptor; shares compounds with TAAR1 ag; CHO RD-HGA16 hTAAR1, Fluo-8 calcium, beta-PEA response inhibition; inhibition, % at 3 µM; hit rate 46% among 2,400;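 active means inhibition above the run cutoff, the mean inhibition of all test compounds plus 3 SD, cut at about 49% in these data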;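 further: beta-PEA stimulus applied at its EC80; loss of beta-PEA calcium signal after compound pretreatment read as receptor desensitization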
Ga16 antag count – nonselective Ga16 antagonist in TAAR1 agonist counter-screen | shares compounds with TAAR1 ag | CHO-Ga16 ATP-induced calcium, Fluo-8 fluorescence | inhibition, % at 3 µM | hit rate 39% among 2,400 | AID 651952;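 active means inhibition above the plate's mean compound inhibition plus 3 SD, computed per plate, cut at about 22% in these data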
A number is an active result; i = inactive; nt = no result given.

SMILES	M1 antag	TAAR1 ag	CHRM1 agonist	TAAR1 antag	M1 PAM	TAAR1 ag confirm	Ga16 ag counter	TAAR1 desens	Ga16 antag count
Cc1ccc(C(=O)Nc2cc(Cl)ccc2OC(=O)c2ccc(C)cc2)cc1	nt	i	nt	i	nt	nt	nt	nt	nt
COc1ccc(CCNC(=O)C2CC=CCC2C(=O)O)cc1 (stereo unspecified)	i	50	i	i	i	60	i	i	i
OC(COC(c1ccccc1)c1ccccc1)CN1CCN(c2cccc(Cl)c2)CC1 (stereo unspecified)	i	i	i	i	i	nt	nt	nt	nt
COc1cccc(-c2c(C(=O)N/N=C/c3ccoc3)nnn2-c2nonc2N)c1	i	72	i	i	i	129	76	i	i
CC1CCN(CCCOc2ccc(OCc3ccccc3)cc2)CC1	43.4	59.1	i	i	i	40.7	23.6	i	23.1
CC(C)[C@H](NC(=O)C1CCCC1)C(=O)N1CCC[C@H]1C(=O)NCCc1ccccc1Cl	nt	87	nt	75	nt	85	i	87	i
COc1cccc(Nc2nc(C(N)Cc3ccc(F)cc3)cs2)n1 (stereo unspecified)	i	62	i	i	i	38	20	i	29
CN1CCN(C(c2ccc(C(F)(F)F)cc2)c2cc(Cl)c3cccnc3c2O)CC1 (stereo unspecified)	nt	119	nt	i	nt	129	106	81	44
Cc1ccc(OCC(=O)Nc2ccc(NC(=O)c3ccccc3)c(C)c2)cc1	i	44	i	i	i	52	21	63	i
O=C1C(=Cc2cn(-c3ccccc3)nc2-c2ccc(OCc3ccccc3)cc2)SC(=S)N1CCS(=O)(=O)O	i	i	i	i	i	nt	nt	nt	nt
COc1ccccc1Nc1nc(N)nc(CN2CCc3ccccc3C2)n1	i	43	i	i	i	54	i	i	i
OCCNc1ncnc2c1c(-c1ccccc1)c(-c1ccccc1)n2Cc1ccco1	i	i	i	i	i	nt	nt	nt	nt
O=C(Cn1nnc(N2CCCC2)n1)N/N=C/c1ccc(Cl)cc1	i	58	i	i	i	85	i	i	i
O=C(CCS(=O)(=O)c1ccc2c(c1)NC(=O)CO2)NCCc1ccccc1	i	66.2	i	i	i	62.1	i	i	i
C[C@@H]1Cn2cnc(C(=O)N(C)Cc3ccccc3)c2C(=O)N1	nt	i	nt	i	nt	nt	nt	nt	nt
Cc1ccc(CN2CCC(c3cc(-c4ccc(Cl)cc4)n[nH]3)CC2)cc1	i	67	i	i	i	85	21	75	31
CCOC(=O)[C@]12CCC=C1N(Cc1cccc3ccccc13)C(=O)[C@H](CC(=O)N1CCN(C(=O)c3ccco3)CC1)C2	nt	i	nt	i	nt	nt	nt	nt	nt
c1ccc(C[C@H]2CN=C(Nc3ccccc3)N2CCCC2CCCCC2)cc1	i	47	i	i	i	i	i	i	i
COc1ccc2cc(-c3cc(C(=O)O)c4ccccc4n3)ccc2c1	i	i	i	i	i	nt	nt	nt	nt
O=C(O)c1cccc(Cn2cc(Br)cn2)c1	i	i	i	i	i	nt	nt	nt	nt
COc1cccc(C(=O)NNC(=O)c2ccc3ccccc3c2O)c1	i	i	i	i	i	nt	nt	nt	nt
COc1ccc(CN2C(=O)C(CC(=O)NCCc3ccccn3)CC(C(=O)N(C)C)=C2C)cc1 (stereo unspecified)	i	46	i	i	i	62	i	i	i
CCOC(=O)Cn1c(=N)n(CCOc2ccc3ccccc3c2)c2ccccc21	i	58	i	i	i	57	26	51	41

Screens: PubChem BioAssay, The Scripps Research Institute Molecular Screening Center
